# Measurements as given in ChEMBL document CHEMBL3352189 (J Med Chem, 2014).
# Active and inactive are the calls of the source. The rule behind the calls is not given here.
# Key:
# [1] = Permeability at pH 7.4 by PAMPA assay; format: ADME
# Cytochrome P450 2C19 = Cytochrome P450 2C19 (Homo sapiens, UniProt P33261); test: Inhibition of human CYP2C19 at 10 uM; format: ADME; details: 10 µM
# [2] = Cytotoxicity against african green monkey Vero 76 cells after 3 days by Celltiter-Glo reagent based assay; format: cell-based; details: chlorocebus sabaeus, vero 76, 72 h
# In short: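 Vero 76 cells were seeded overnight at 12 000/well and given an 8-point 2-fold compound series (20 mM DMSO stock) in EMEM/10% FBS with no virus. Viability was read by CellTiter-Glo after 3 days relative to untreated cells. Run in duplicate; CC50 from a four-parameter logistic or sigmoidal fit.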
# [3] = system: Venezuelan equine encephalitis virus; test: Antiviral activity against Venezuelan equine encephalitis virus TrD infected in Vero 76 cells assessed as reduction in viral titer at 5 uM by crystal violet staining based microplaque assay relative to untreated control; format: functional, organism-based
# [4] = system: Venezuelan equine encephalitis virus; test: Antiviral activity against Venezuelan equine encephalitis virus TC83 infected in Vero 76 cells assessed as reduction in viral titer by crystal violet staining based microplaque assay relative to untreated control; format: functional, organism-based; details: TC83, Vero 76
# [5] = system: Venezuelan equine encephalitis virus; test: Antiviral activity against Venezuelan equine encephalitis virus TrD infected in Vero 76 cells assessed as reduction in viral titer at 1 uM by crystal violet staining based microplaque assay relative to untreated control; format: functional
# [6] = Selectivity index, ratio of CC50 for african green monkey Vero 76 cells to EC50 for Venezuelan equine encephalitis virus TC83; format: toxicity, cell-based; details: read-out: Ratio CC50/EC50
# [7] = system: Venezuelan equine encephalitis virus; test: Antiviral activity against Venezuelan equine encephalitis virus TC83 infected in Vero 76 cells assessed as reduction in viral titer at 1 uM by crystal violet staining based microplaque assay relative to untreated control; format: functional
# [8] = system: Venezuelan equine encephalitis virus; test: Antiviral activity against Venezuelan equine encephalitis virus TrD infected in Vero 76 cells assessed as reduction in viral titer at 0.5 uM by crystal violet staining based microplaque assay relative to untreated control; format: functional, organism-based
# [9] = system: Venezuelan equine encephalitis virus; test: Antiviral activity against Venezuelan equine encephalitis virus V3526 infected in Vero 76 cells assessed as reduction in virus-induced cytopathic effect after 2 days by Celltiter-Glo reagent based assay; format: functional, organism-based; details: V3526, Vero 76, 48 h
# [10] = Aqueous solubility in PBS buffer; format: physicochemical
# In short: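 Solubility measured in 1× PBS at pH 7.4.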
# [11] = system: Venezuelan equine encephalitis virus; test: Antiviral activity against Venezuelan equine encephalitis virus TrD infected in Vero 76 cells assessed as reduction in virus-induced cytopathic effect after 2 days by Celltiter-Glo reagent based assay; format: functional, organism-based; details: Vero 76, 48 h
# [12] = system: Venezuelan equine encephalitis virus; test: Antiviral activity against Venezuelan equine encephalitis virus TC83 infected in Vero 76 cells assessed as reduction in virus-induced cytopathic effect after 2 days by Celltiter-Glo reagent based assay; format: functional, organism-based; details: TC83, Vero 76, 48 h
# CYP2D6 = CYP2D6 (Homo sapiens, UniProt P10635); test: Inhibition of human CYP2D6 at 10 uM; format: ADME
# Chain of CYP2D6 (P10635 whole entry): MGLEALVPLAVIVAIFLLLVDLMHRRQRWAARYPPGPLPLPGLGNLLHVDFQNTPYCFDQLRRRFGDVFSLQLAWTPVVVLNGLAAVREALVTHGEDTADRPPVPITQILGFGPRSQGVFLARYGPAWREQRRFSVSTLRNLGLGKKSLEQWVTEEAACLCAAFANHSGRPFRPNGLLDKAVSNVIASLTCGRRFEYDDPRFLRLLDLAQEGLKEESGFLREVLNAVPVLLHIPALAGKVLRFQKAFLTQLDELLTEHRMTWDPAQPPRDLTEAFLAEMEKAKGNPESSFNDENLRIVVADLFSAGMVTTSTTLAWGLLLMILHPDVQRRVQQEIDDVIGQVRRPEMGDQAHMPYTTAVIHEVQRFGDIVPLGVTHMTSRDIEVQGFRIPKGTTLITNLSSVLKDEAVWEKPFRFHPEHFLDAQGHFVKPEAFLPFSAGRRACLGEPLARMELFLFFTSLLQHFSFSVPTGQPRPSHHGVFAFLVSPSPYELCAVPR
# Chain of Cytochrome P450 2C19 (P33261 whole entry): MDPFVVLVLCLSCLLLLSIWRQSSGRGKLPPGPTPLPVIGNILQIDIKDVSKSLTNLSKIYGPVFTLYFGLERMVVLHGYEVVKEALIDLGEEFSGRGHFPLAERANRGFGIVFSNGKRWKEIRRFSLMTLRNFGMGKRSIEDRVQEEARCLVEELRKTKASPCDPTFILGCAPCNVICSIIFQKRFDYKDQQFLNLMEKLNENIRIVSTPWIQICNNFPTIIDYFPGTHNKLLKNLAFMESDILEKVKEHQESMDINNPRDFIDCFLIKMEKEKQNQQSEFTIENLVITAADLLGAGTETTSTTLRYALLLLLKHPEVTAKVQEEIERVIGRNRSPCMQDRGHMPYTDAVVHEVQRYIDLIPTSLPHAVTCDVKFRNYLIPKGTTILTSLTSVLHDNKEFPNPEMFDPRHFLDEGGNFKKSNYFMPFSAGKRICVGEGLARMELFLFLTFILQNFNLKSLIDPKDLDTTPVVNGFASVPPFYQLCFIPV
smiles,measurement,setting,value
Cn1c(=O)c2[nH]cnc2n(C)c1=O.O [THEOPHYLLINE],permeability,[1],0.32 ×10⁻⁶ cm/s
Cc1c(OCC(F)(F)F)ccnc1C[S+]([O-])c1nc2ccccc2[nH]1 (centres undefined) [LANSOPRAZOLE],inhibition (INH),Cytochrome P450 2C19,86%
COc1ccc(NC(=O)c2cc([N+](=O)[O-])ccc2/N=C2\CN(C)CCN2C)cc1,CC50,[2],> 50000 nM
same,inhibition,[3],Active
same,EC50,[4],170 nM
same,inhibition,[5],Active
same,selectivity ratio,[6],> 1250
same,fold change (FC),[7],16000000
same,inhibition,[8],Active
same,EC50,[9],20 nM
same,solubility,[10],105.6 µg/mL
same,EC50,[11],50 nM
same,EC50,[12],40 nM
C=C[C@H]1C[N@@]2CC[C@H]1C[C@@H]2[C@@H](O)c1ccnc2ccc(OC)cc12 [QUINIDINE],inhibition at 10 µM,CYP2D6,88%
